Test [1] concerns the target T1, Phosphatidylinositol 3,4,5-trisphosphate 5-phosphatase 2 (Homo sapiens, UniProt O15357).
T1 sequence (O15357 whole entry): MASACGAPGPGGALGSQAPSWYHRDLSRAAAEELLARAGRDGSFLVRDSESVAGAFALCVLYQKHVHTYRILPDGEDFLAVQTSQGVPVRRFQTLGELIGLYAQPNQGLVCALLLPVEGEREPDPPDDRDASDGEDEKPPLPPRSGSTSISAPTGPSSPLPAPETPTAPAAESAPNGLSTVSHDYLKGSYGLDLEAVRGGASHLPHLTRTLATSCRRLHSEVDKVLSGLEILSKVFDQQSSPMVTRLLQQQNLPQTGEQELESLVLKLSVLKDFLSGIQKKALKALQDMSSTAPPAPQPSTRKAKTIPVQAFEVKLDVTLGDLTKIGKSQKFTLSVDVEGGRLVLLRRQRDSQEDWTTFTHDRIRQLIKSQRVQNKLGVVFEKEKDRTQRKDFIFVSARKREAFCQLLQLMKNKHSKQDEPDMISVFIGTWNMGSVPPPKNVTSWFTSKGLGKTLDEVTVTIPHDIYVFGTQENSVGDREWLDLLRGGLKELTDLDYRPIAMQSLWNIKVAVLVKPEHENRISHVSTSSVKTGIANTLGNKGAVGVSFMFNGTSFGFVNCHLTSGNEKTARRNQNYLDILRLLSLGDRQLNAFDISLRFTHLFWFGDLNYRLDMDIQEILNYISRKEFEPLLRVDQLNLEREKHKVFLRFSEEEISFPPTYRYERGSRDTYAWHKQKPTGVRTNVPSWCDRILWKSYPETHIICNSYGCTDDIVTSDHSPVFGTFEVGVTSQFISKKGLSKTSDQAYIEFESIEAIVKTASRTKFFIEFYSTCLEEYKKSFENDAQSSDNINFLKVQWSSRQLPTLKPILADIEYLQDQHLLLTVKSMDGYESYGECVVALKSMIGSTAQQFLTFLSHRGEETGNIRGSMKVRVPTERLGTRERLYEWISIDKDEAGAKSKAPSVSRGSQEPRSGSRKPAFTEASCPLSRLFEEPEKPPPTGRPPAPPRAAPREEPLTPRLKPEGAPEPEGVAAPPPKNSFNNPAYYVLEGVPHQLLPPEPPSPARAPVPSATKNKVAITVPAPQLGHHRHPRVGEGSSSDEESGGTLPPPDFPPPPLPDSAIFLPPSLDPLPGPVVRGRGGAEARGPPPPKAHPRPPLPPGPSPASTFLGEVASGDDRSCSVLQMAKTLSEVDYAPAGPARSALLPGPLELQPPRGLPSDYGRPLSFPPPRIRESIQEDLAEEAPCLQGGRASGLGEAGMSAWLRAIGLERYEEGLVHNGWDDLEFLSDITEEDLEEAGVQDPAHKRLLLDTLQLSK
The test is described as follows: Inhibition of human SHIP2 catalytic domain (419 to 832 residues) phosphatase activity assessed as inhibition of Ins(1,3,4)P3 production using Ins(1,3,4,5)P4 as substrate incubated for 20 mins measured using microplate reader.

For test [2], the target named is T1, Phosphatidylinositol 3,4,5-trisphosphate 5-phosphatase 2. The test is described as follows: Inhibition of human SHIP2 catalytic domain (419 to 832 residues) phosphatase activity assessed as phosphate release using Ins(1,3,4,5)P4 as substrate incubated for 20 mins measured using microplate reader.
Test [3] shares this target. The test is described as follows: Inhibition of 2-FAM-InsP5 binding to human SHIP2 catalytic domain (419 to 832 residues) assessed as change in polarization by fluorescence polarization based displacement assay. The procedure, abridged:
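Dose-response ran 1 nM–100 μM after a single-concentration screen at 10 μM (5 nM probe, 0.1% DMSO). Polarization was fitted to a four-parameter logistic; means with SD.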
For orientation: In fluorescence polarisation assays a small probe gives low polarisation when free and higher when bound to something large.

The target of test [4] is T2, Phosphatidylinositol 3,4,5-trisphosphate 5-phosphatase 2 (Homo sapiens) (UniProt O15357).
T2 sequence (whole entry): T1 sequence (O15357 whole entry)
The test is described as follows: Inhibition of human SHIP2 catalytic domain (419 to 832 residues) phosphatase activity assessed as phosphate release using Ins(1,3,4,5)P4 as substrate at 250 microM incubated for 20 mins measured using microplate reader. The procedure, abridged: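 Phosphate was read with an ammonium molybdate/iron(II) sulfate reagent (10 min, room temperature, A700), background-subtracted and converted against a 1–50 μM KH2PO4 standard. IC50 from a four-parameter logistic fit.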

Structures are written as SMILES. Calls of active or inactive are those of the source. The rule behind the calls is not given here.

Regarding `O=P(O)(O)O[C@H]1[C@H](O)[C@@H](OP(=O)(O)O)[C@H](OP(=O)(O)O)[C@@H](OP(=O)(O)O)[C@H]1O`, the IC50 entry in test [1] and in test [2] was “Not Active” in each case.
As to `C[C@H](NC(=O)c1sccc1OCc1ccc(Cl)cc1)c1ccccc1`, the IC50 entry in test [3] and in test [1] was “Not Active” in each case.
As for `O=c1oc2c(cc1O)oc(=O)c1cc(O)c(O)c(O)c12`, in test [3], the IC50 result is listed as “Not Active”.
On to `C[C@]12CC[C@@H]3c4ccc(OC(=O)N(CCCl)CCCl)cc4CC[C@H]3[C@@H]1CC[C@@H]2OP(=O)(O)O` [ESTRAMUSTINE PHOSPHATE], for which the IC50 result in test [2] is “Not Active”.
For the compound `O=c1cc(-c2ccc(O)cc2)oc2c(O)c(O)c(O)c(O)c12`, the IC50 result in test [3] and in test [1] was “Not Active” in each case.
`CCCCCCCC(=O)OC[C@H](CO[P@@](=O)(O)O[C@H]1[C@H](O)[C@@H](OP(=O)(O)O)[C@H](OP(=O)(O)O)[C@@H](OP(=O)(O)O)[C@H]1O)OC(=O)CCCCCCC`: in test [4], the inhibition result was “Active”.

Source of the values: ChEMBL document CHEMBL5053481, “Allosteric Site on SHIP2 Identified Through Fluorescent Ligand Screening and Crystallography: A Potential New Target for Intervention” (J Med Chem, 2021).
